In ChEMBL document CHEMBL1125433, “Exploration of N-phosphonoalkyl-, N-phosphonoalkenyl-, and N-(phosphonoalkyl)phenyl-spaced alpha-amino acids as competitive N-methyl-D-aspartic acid antagonists” (J Med Chem, 1992):

What follows are molecules tested against T1, Glutamate NMDA receptor (Rattus norvegicus) (UniProt P35439+Q00959+Q00960+Q00961+Q62645+Q8VHN2+Q9R1M7) (assay: Inhibitory activity evaluated by its ability to displace [3H]CPP from NMDA receptor in rat cortical membranes at 10E-4 concentration of the compound). Settings: not given.
Format: cell membranes
Method in brief: (§1)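 Rat forebrain crude synaptic membranes were pretreated with Triton X-100 and washed in 50 mM Tris-HCl pH 7.6. Membranes (200-400 µg protein/mL) were incubated with 10 nM [3H]CPP and test agent for 15 min at 23 °C, in triplicate. Pellets were collected by centrifugation and counted. Percent inhibition = (T−S)/T×100, where T and S are specific binding without and with test agent.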
`O=C(O)CNCc1ccccc1CP(=O)(O)O` gave an inhibition of 21%. `O=C(O)CNCc1cccc(P(=O)(O)O)c1` was tested, and the inhibition was 21%. Molecule `O=C(O)CNc1ccccc1CCP(=O)(O)O` has an inhibition of 0%.

What follows are molecules tested against Glutamate NMDA receptor (assay: Inhibitory activity evaluated by its ability to displace [3H]CPP from N-methyl-D-aspartate glutamate receptor in rat cortical membranes at 10E-5 concentration of the compound). Settings: not given.
Format: cell membranes
Method in brief: as §1
Molecule `N/C(=N\CC(=O)O)c1cccc(CP(=O)(O)O)c1` has an IC50 of 18 µM.

These molecules were tested against Glutamate NMDA receptor (assay: Inhibitory activity evaluated by its ability to displace [3H]CPP from rat cortical membrane receptor at 10E-5 concentration of the compound). Settings: not given.
Method in brief: (§2)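 Crude synaptic membranes from whole brain minus cerebellum and brainstem of male Long-Evans rats, treated with 0.01% Triton X-100 at 37 °C for 30 min and washed. Membranes (200-400 µg protein/mL) were incubated with 10 nM [3H]CPP in 50 mM Tris-HCl pH 7.6 for 15 min at 23 °C in triplicate. Bound ligand was separated by centrifugation and counted by liquid scintillation. Inhibition of specific binding was calculated as ((T−S)/T)×100.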
`O=C(O)CNCc1cccc(CP(=O)(O)O)c1` showed an IC50 of 2.4 µM. Molecule `O=C(O)C1CN(CP(=O)(O)O)CCN1` (stereo unspecified) has an IC50 of 0.065 µM. Molecule `O=C(O)CNC/C=C/CP(=O)(O)O` has an IC50 of 1 µM. `O=C(O)CNCc1ccc(CP(=O)(O)O)cc1` showed an IC50 of 2.3 µM.

The molecules below were run against Glutamate NMDA receptor (assay: Inhibitory activity evaluated by its ability to displace [3H]CPP from rat cortical membrane N-methyl-D-aspartate glutamate receptor at 10E-5 concentration of the compound). Settings: not given.
Method in brief: as §2
`CC(NC/C=C\CP(=O)(O)O)C(=O)O` (stereo unspecified) was tested, and the IC50 was 42.4 µM. `O=C(O)CNCC/C=C\P(=O)(O)O` gave an IC50 of 2.25 µM.

What follows are molecules tested against Glutamate NMDA receptor (assay: Inhibitory activity evaluated by its ability to displace [3H]CPP from N-methyl-D-aspartate glutamate receptor in rat cortical membranes at 10E-4 concentration of the compound). Settings: not given.
Format: cell membranes
Method in brief: as §1
`O=C(O)CNCCc1cccc(CP(=O)(O)O)c1` gave an IC50 of 13.7 µM.

Organism: Rattus norvegicus
Experiment: In vitro antagonist activity by its ability to inhibit glutamate-induced accumulation of [45Ca2+]- in cultured rat cortical neurons.
Format: functional
Settings: not given
Method in brief: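 Cortical neurons came from E18 Sprague-Dawley rat fetuses and were used 14-16 days after plating. Cells were held in Mg-free HBSS with 1.4 mM CaCl2, pH 7.4, at 37 °C and 5% CO2. They were exposed for 30 min to 100 µM L-glutamate (final) plus 45Ca2+ (2 µCi/mL) with test agent, then washed with saline, lysed in water and beta-counted. Baseline uptake without glutamate was subtracted. IC50 came from at least four half-log concentrations, with at least six replicates each.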
For `O=C(O)CNc1ccccc1C(=O)O`, the IC50 was greater than 250 µM. Work on `O=C(O)CNCC/C=C\P(=O)(O)O` yielded an IC50 of 36 µM. `O=C(O)C1CN(CCCP(=O)(O)O)CCN1` (stereo unspecified) gave an IC50 of 2.4 µM. With `NC(CCCP(=O)(O)O)C(=O)O` (stereo unspecified) the IC50 was 6.1 µM. Molecule `O=C(O)CNCc1cccc(CP(=O)(O)O)c1` has an IC50 of 40 µM. In the case of `NC(CCCCCP(=O)(O)O)C(=O)O` (stereo unspecified) [AP-7], the IC50 is reported as 30 µM. For `O=C(O)C1CN(CP(=O)(O)O)CCN1` (stereo unspecified), the IC50 was 5.2 µM. `O=C(O)CNC/C=C/CP(=O)(O)O` was tested, and the IC50 was 16.7 µM. With `N/C(=N\CC(=O)O)c1cccc(CP(=O)(O)O)c1` the IC50 was 137 µM. For `O=C(O)CNCCc1cccc(CP(=O)(O)O)c1`, the IC50 was 144 µM. `O=C(O)CNCc1ccc(CP(=O)(O)O)cc1` showed an IC50 of 59 µM.

These molecules were tested against T1, Glutamate NMDA receptor (Rattus norvegicus) (assay: Displacement of [3H]CPP from N-methyl-D-aspartate glutamate receptor of rat cortical membranes). Settings: Membrane, concentration not given here.
Format: cell membranes
Parameters: concentration or dose not given beside the values
Method in brief: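 Membranes were crude synaptic membranes from whole brain, minus cerebellum and brainstem, of male Long-Evans rats. They were treated with 0.01% Triton X-100 (37 °C, 30 min) and washed in 50 mM Tris-HCl pH 7.6. Membranes (200-400 µg protein/mL) were incubated with 10 nM [3H]CPP for 15 min at 23 °C, in triplicate. Bound ligand was separated by centrifugation and counted by scintillation. IC50 was fitted by nonlinear least squares from four or more concentrations.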
Work on `CC(NCc1cccc(CP(=O)(O)O)c1)C(=O)O` (stereo unspecified) yielded an inhibition of 31%. For `O=C(O)CNCCCCP(=O)(O)O`, the inhibition was 17%. Work on `O=C(O)CNc1ccccc1/C=C/P(=O)(O)O` yielded an inhibition of 9%. `CC(NCc1ccccc1CP(=O)(O)O)C(=O)O` (stereo unspecified) showed an inhibition of 4%. `O=C(O)CNc1ccccc1P(=O)(O)O` was tested, and the inhibition was 27%. `O=C(O)CNc1cccc(CCP(=O)(O)O)c1` showed an inhibition of 0%. Molecule `O=C(O)CNc1cccc(CCCP(=O)(O)O)c1` has an inhibition of 5%. `O=C(O)CNCCP(=O)(O)O` gave an inhibition of 14%. `O=C(O)CNCCSCP(=O)(O)O` showed an inhibition of 60%. Molecule `O=C(O)CNCCCP(=O)(O)O` has an inhibition of 3%. Work on `O=C(O)CNc1cccc(/C=C/CP(=O)(O)O)c1` yielded an inhibition of 13%. Work on `O=C(O)CNCC[S+]([O-])CP(=O)(O)O` (stereo unspecified) yielded an inhibition of 4%. Work on `O=C(O)CNc1ccccc1CP(=O)(O)O` yielded an inhibition of 48%. `CC(C)C(NCc1cccc(CP(=O)(O)O)c1)C(=O)O` (stereo unspecified) gave an inhibition of 0%.
